Data published in ChEMBL document CHEMBL5058577, “EUbOPEN Chemogenomics Library 2 (Multiplex)” (2022).

Tested on: HEK-293T
Test: Multiplex assay against HEK293T
Type: toxicity, cell-based
Conditions: human
How it was run: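 At seeding, live cells were stained with Hoechst33342, BioTracker Green Microtubule Cytoskeleton Dye, MitoTracker Red and Annexin V Alexa Fluor 680. After compound addition they were imaged on a CQ1 microscope at 37°C and 5% CO2, and CellPathfinder machine-learning gating sorted them into Hoechst high-intensity objects or normal cells, with normal cells further split into healthy, pyknosed or fragmented nuclei and pyknosed cells into mitotic or apoptotic. Tubulin, mitochondrial-mass and membrane-permeability phenotypes are given as per cents of cells with healthy nuclei.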

[1] = 12 h, 1 µM, compound concentration 1 uM, replicate 1
[2] = 12 h, 1 µM, compound concentration 1 uM, replicate 2
[3] = 12 h, 10 µM, compound concentration 10 uM, replicate 1
[4] = 12 h, 10 µM, compound concentration 10 uM, replicate 2
[5] = 24 h, 1 µM, compound concentration 1 uM, replicate 1
[6] = 24 h, 1 µM, compound concentration 1 uM, replicate 2
[7] = 24 h, 10 µM, compound concentration 10 uM, replicate 1
[8] = 24 h, 10 µM, compound concentration 10 uM, replicate 2
[9] = 48 h, 1 µM, compound concentration 1 uM, replicate 1
[10] = 48 h, 1 µM, compound concentration 1 uM, replicate 2
[11] = 48 h, 10 µM, compound concentration 10 uM, replicate 1
[12] = 48 h, 10 µM, compound concentration 10 uM, replicate 2

Cl.Clc1ccc2nsnc2c1NC1=NCCN1 [TIZANIDINE HYDROCHLORIDE]
Population Apoptotic (%) [1]: 39% | Population Fragmented Nuclei (%) [1]: 9% | Population Healthy Nuclei (%) [1]: 80% | Population Hoechst High Intensity Objects (%) [1]: 8% | Population Membrane Permeable-Phenotype (%) [1]: 0% | Population Mitochondria Different-Phenotype (%) [1]: 36% | Population Mitotic Cells (%) [1]: 60% | Population Normal (%) [1]: 91% | Population Pyknosed Nuclei (%) [1]: 9% | Population Tubulin-Different-Phenotype (%) [1]: 26% | Total Cell Count [1]: 474 | Population Apoptotic (%) [2]: 44% | Population Fragmented Nuclei (%) [2]: 2% | Population Healthy Nuclei (%) [2]: 83% | Population Hoechst High Intensity Objects (%) [2]: 9% | Population Mitochondria Different-Phenotype (%) [2]: 62% | Population Mitotic Cells (%) [2]: 55% | Population Normal (%) [2]: 90% | Population Pyknosed Nuclei (%) [2]: 13% | Population Tubulin-Different-Phenotype (%) [2]: 20% | Total Cell Count [2]: 373 | Population Apoptotic (%) [3]: 30% | Population Fragmented Nuclei (%) [3]: 9% | Population Healthy Nuclei (%) [3]: 80% | Population Hoechst High Intensity Objects (%) [3]: 6% | Population Membrane Permeable-Phenotype (%) [3]: 0% | Population Mitochondria Different-Phenotype (%) [3]: 45% | Population Mitotic Cells (%) [3]: 70% | Population Normal (%) [3]: 93% | Population Pyknosed Nuclei (%) [3]: 9% | Population Tubulin-Different-Phenotype (%) [3]: 32% | Total Cell Count [3]: 450 | Population Apoptotic (%) [4]: 46% | Population Fragmented Nuclei (%) [4]: 7% | Population Healthy Nuclei (%) [4]: 79% | Population Hoechst High Intensity Objects (%) [4]: 4% | Population Mitochondria Different-Phenotype (%) [4]: 67% | Population Mitotic Cells (%) [4]: 53% | Population Normal (%) [4]: 95% | Population Pyknosed Nuclei (%) [4]: 13% | Population Tubulin-Different-Phenotype (%) [4]: 27% | Total Cell Count [4]: 343 | Population Apoptotic (%) [5]: 32% | Population Fragmented Nuclei (%) [5]: 11% | Population Healthy Nuclei (%) [5]: 79% | Population Hoechst High Intensity Objects (%) [5]: 4% | Population Membrane Permeable-Phenotype (%) [5]: 0% | Population Mitochondria Different-Phenotype (%) [5]: 20% | Population Mitotic Cells (%) [5]: 67% | Population Normal (%) [5]: 95% | Population Pyknosed Nuclei (%) [5]: 8% | Population Tubulin-Different-Phenotype (%) [5]: 17% | Total Cell Count [5]: 597 | Population Apoptotic (%) [6]: 45% | Population Fragmented Nuclei (%) [6]: 10% | Population Healthy Nuclei (%) [6]: 80% | Population Hoechst High Intensity Objects (%) [6]: 5% | Population Mitochondria Different-Phenotype (%) [6]: 38% | Population Mitotic Cells (%) [6]: 54% | Population Normal (%) [6]: 94% | Population Tubulin-Different-Phenotype (%) [6]: 15% | Total Cell Count [6]: 434 | Population Apoptotic (%) [7]: 32% | Population Fragmented Nuclei (%) [7]: 11% | Population Healthy Nuclei (%) [7]: 78% | Population Hoechst High Intensity Objects (%) [7]: 5% | Population Membrane Permeable-Phenotype (%) [7]: 1% | Population Mitochondria Different-Phenotype (%) [7]: 23% | Population Mitotic Cells (%) [7]: 67% | Population Normal (%) [7]: 94% | Population Pyknosed Nuclei (%) [7]: 9% | Population Tubulin-Different-Phenotype (%) [7]: 18% | Total Cell Count [7]: 621 | Population Apoptotic (%) [8]: 29% | Population Fragmented Nuclei (%) [8]: 10% | Population Healthy Nuclei (%) [8]: 81% | Population Hoechst High Intensity Objects (%) [8]: 6% | Population Membrane Permeable-Phenotype (%) [8]: 0% | Population Mitochondria Different-Phenotype (%) [8]: 46% | Population Mitotic Cells (%) [8]: 70% | Population Normal (%) [8]: 93% | Population Pyknosed Nuclei (%) [8]: 7% | Total Cell Count [8]: 443 | Population Apoptotic (%) [9]: 17% | Population Fragmented Nuclei (%) [9]: 16% | Population Healthy Nuclei (%) [9]: 77% | Population Hoechst High Intensity Objects (%) [9]: 2% | Population Membrane Permeable-Phenotype (%) [9]: 3% | Population Mitochondria Different-Phenotype (%) [9]: 13% | Population Mitotic Cells (%) [9]: 82% | Population Normal (%) [9]: 97% | Population Pyknosed Nuclei (%) [9]: 6% | Population Tubulin-Different-Phenotype (%) [9]: 10% | Total Cell Count [9]: 1005 | Population Apoptotic (%) [10]: 33% | Population Fragmented Nuclei (%) [10]: 14% | Population Healthy Nuclei (%) [10]: 79% | Population Hoechst High Intensity Objects (%) [10]: 3% | Population Membrane Permeable-Phenotype (%) [10]: 1% | Population Mitochondria Different-Phenotype (%) [10]: 19% | Population Mitotic Cells (%) [10]: 66% | Population Normal (%) [10]: 96% | Population Tubulin-Different-Phenotype (%) [10]: 7% | Total Cell Count [10]: 661 | Population Apoptotic (%) [11]: 24% | Population Fragmented Nuclei (%) [11]: 19% | Population Healthy Nuclei (%) [11]: 74% | Population Hoechst High Intensity Objects (%) [11]: 3% | Population Membrane Permeable-Phenotype (%) [11]: 1% | Population Mitochondria Different-Phenotype (%) [11]: 13% | Population Mitotic Cells (%) [11]: 75% | Population Normal (%) [11]: 96% | Population Pyknosed Nuclei (%) [11]: 5% | Population Tubulin-Different-Phenotype (%) [11]: 10% | Total Cell Count [11]: 995 | Population Apoptotic (%) [12]: 25% | Population Fragmented Nuclei (%) [12]: 13% | Population Healthy Nuclei (%) [12]: 81% | Population Hoechst High Intensity Objects (%) [12]: 5% | Population Mitochondria Different-Phenotype (%) [12]: 23% | Population Normal (%) [12]: 94% | Population Pyknosed Nuclei (%) [12]: 4% | Population Tubulin-Different-Phenotype (%) [12]: 19% | Total Cell Count [12]: 600

Cc1ccc(/C(=C\CN2CCCC2)c2ccccn2)cc1 [TRIPROLIDINE]
Population Apoptotic (%) [1]: 34% | Population Fragmented Nuclei (%) [1]: 6% | Population Healthy Nuclei (%) [1]: 83% | Population Hoechst High Intensity Objects (%) [1]: 7% | Population Membrane Permeable-Phenotype (%) [1]: 0% | Population Mitochondria Different-Phenotype (%) [1]: 45% | Population Mitotic Cells (%) [1]: 65% | Population Normal (%) [1]: 92% | Population Pyknosed Nuclei (%) [1]: 9% | Population Tubulin-Different-Phenotype (%) [1]: 24% | Total Cell Count [1]: 424 | Population Apoptotic (%) [2]: 50% | Population Fragmented Nuclei (%) [2]: 3% | Population Healthy Nuclei (%) [2]: 84% | Population Hoechst High Intensity Objects (%) [2]: 5% | Population Mitochondria Different-Phenotype (%) [2]: 55% | Population Mitotic Cells (%) [2]: 50% | Population Normal (%) [2]: 94% | Population Pyknosed Nuclei (%) [2]: 11% | Population Tubulin-Different-Phenotype (%) [2]: 17% | Total Cell Count [2]: 446 | Population Apoptotic (%) [3]: 44% | Population Fragmented Nuclei (%) [3]: 10% | Population Healthy Nuclei (%) [3]: 72% | Population Hoechst High Intensity Objects (%) [3]: 15% | Population Membrane Permeable-Phenotype (%) [3]: 0% | Population Mitochondria Different-Phenotype (%) [3]: 67% | Population Mitotic Cells (%) [3]: 56% | Population Normal (%) [3]: 84% | Population Pyknosed Nuclei (%) [3]: 16% | Population Tubulin-Different-Phenotype (%) [3]: 53% | Total Cell Count [3]: 368 | Population Fragmented Nuclei (%) [4]: 6% | Population Healthy Nuclei (%) [4]: 77% | Population Hoechst High Intensity Objects (%) [4]: 8% | Population Mitochondria Different-Phenotype (%) [4]: 74% | Population Normal (%) [4]: 91% | Population Pyknosed Nuclei (%) [4]: 15% | Population Tubulin-Different-Phenotype (%) [4]: 45% | Total Cell Count [4]: 344 | Population Apoptotic (%) [5]: 30% | Population Fragmented Nuclei (%) [5]: 10% | Population Healthy Nuclei (%) [5]: 78% | Population Hoechst High Intensity Objects (%) [5]: 3% | Population Membrane Permeable-Phenotype (%) [5]: 0% | Population Mitochondria Different-Phenotype (%) [5]: 27% | Population Mitotic Cells (%) [5]: 70% | Population Normal (%) [5]: 96% | Population Pyknosed Nuclei (%) [5]: 10% | Population Tubulin-Different-Phenotype (%) [5]: 18% | Total Cell Count [5]: 574 | Population Fragmented Nuclei (%) [6]: 9% | Population Healthy Nuclei (%) [6]: 82% | Population Hoechst High Intensity Objects (%) [6]: 7% | Population Mitochondria Different-Phenotype (%) [6]: 34% | Population Mitotic Cells (%) [6]: 69% | Population Normal (%) [6]: 92% | Population Pyknosed Nuclei (%) [6]: 7% | Population Tubulin-Different-Phenotype (%) [6]: 9% | Total Cell Count [6]: 541 | Population Apoptotic (%) [7]: 36% | Population Fragmented Nuclei (%) [7]: 8% | Population Healthy Nuclei (%) [7]: 78% | Population Hoechst High Intensity Objects (%) [7]: 9% | Population Membrane Permeable-Phenotype (%) [7]: 0% | Population Mitochondria Different-Phenotype (%) [7]: 55% | Population Mitotic Cells (%) [7]: 63% | Population Normal (%) [7]: 90% | Population Pyknosed Nuclei (%) [7]: 13% | Population Tubulin-Different-Phenotype (%) [7]: 43% | Total Cell Count [7]: 490 | Population Apoptotic (%) [8]: 27% | Population Fragmented Nuclei (%) [8]: 9% | Population Healthy Nuclei (%) [8]: 80% | Population Hoechst High Intensity Objects (%) [8]: 4% | Population Mitochondria Different-Phenotype (%) [8]: 54% | Population Mitotic Cells (%) [8]: 72% | Population Normal (%) [8]: 95% | Population Pyknosed Nuclei (%) [8]: 10% | Population Tubulin-Different-Phenotype (%) [8]: 26% | Total Cell Count [8]: 464 | Population Apoptotic (%) [9]: 16% | Population Fragmented Nuclei (%) [9]: 14% | Population Healthy Nuclei (%) [9]: 79% | Population Hoechst High Intensity Objects (%) [9]: 1% | Population Membrane Permeable-Phenotype (%) [9]: 2% | Population Mitochondria Different-Phenotype (%) [9]: 17% | Population Mitotic Cells (%) [9]: 83% | Population Normal (%) [9]: 98% | Population Pyknosed Nuclei (%) [9]: 6% | Population Tubulin-Different-Phenotype (%) [9]: 11% | Total Cell Count [9]: 950 | Population Apoptotic (%) [10]: 37% | Population Fragmented Nuclei (%) [10]: 10% | Population Healthy Nuclei (%) [10]: 84% | Population Hoechst High Intensity Objects (%) [10]: 3% | Population Membrane Permeable-Phenotype (%) [10]: 1% | Population Mitochondria Different-Phenotype (%) [10]: 13% | Population Mitotic Cells (%) [10]: 62% | Population Normal (%) [10]: 96% | Population Pyknosed Nuclei (%) [10]: 4% | Population Tubulin-Different-Phenotype (%) [10]: 6% | Total Cell Count [10]: 837 | Population Apoptotic (%) [11]: 43% | Population Fragmented Nuclei (%) [11]: 16% | Population Healthy Nuclei (%) [11]: 74% | Population Hoechst High Intensity Objects (%) [11]: 6% | Population Membrane Permeable-Phenotype (%) [11]: 0% | Population Mitochondria Different-Phenotype (%) [11]: 46% | Population Mitotic Cells (%) [11]: 56% | Population Normal (%) [11]: 93% | Population Pyknosed Nuclei (%) [11]: 9% | Population Tubulin-Different-Phenotype (%) [11]: 29% | Total Cell Count [11]: 674 | Population Apoptotic (%) [12]: 33% | Population Fragmented Nuclei (%) [12]: 13% | Population Healthy Nuclei (%) [12]: 78% | Population Hoechst High Intensity Objects (%) [12]: 4% | Population Membrane Permeable-Phenotype (%) [12]: 1% | Population Mitochondria Different-Phenotype (%) [12]: 43% | Population Mitotic Cells (%) [12]: 66% | Population Normal (%) [12]: 95% | Population Pyknosed Nuclei (%) [12]: 7% | Population Tubulin-Different-Phenotype (%) [12]: 25% | Total Cell Count [12]: 644
